# Among all 360,000 compounds or so, about 1,500 (0.42%) were called active. Shown is part of a subset that was picked to be rich in actives. Values without a mark were called inactive.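 How the source made its calls: active means inhibition above a per-plate cutoff of the control wells' mean inhibition plus 3 SD (cut at about 5.5% in these data); inactive means the rest.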
# Tested on: methionyl-tRNA synthetase (Trypanosoma brucei brucei)
# Assay: inhibition of trypanosome methionyl-tRNA synthetase – biochemical, luminescence, primary screen (AID 624268);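 further: 0% = DMSO wells median and 100% = median of wells with control inhibitor compound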
# Conditions: purified T. brucei MetRS, ATP depletion, Kinase-Glo luminescence; at 11.9 µM; hits give high values
# Outline: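 Dosing: 11.9 µM single point; system: parasite MetRS enzyme; technique: luminescence of leftover ATP; times: 15 min enzyme-compound preincubation, 2 h reaction, 10 min detection, 25 °C; replicates: each compound tested once; read-out basis: percent inhibition relative to median high and low control wells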
row,SMILES,inhibition
1,OC(c1cc(Cl)cc(Cl)c1)c1ncc(-c2ccccc2C(F)(F)F)[nH]1 (stereo not given),58% (active)
2,C#CCNC(=O)C[C@@H]1C[C@@]2(C(=O)OCC)CCCC=C2N(Cc2ccco2)C1=O,-0.95%
3,C/C(=N/NC(=O)c1cc(Cl)ccc1O)C12CC3CC(CC(C3)C1)C2,-0.58%
4,COC(=O)/C(=C\Nc1ccccc1)NC(=O)c1ccc(Cl)cc1Cl,43% (active)
5,Cc1ccc(CNC(=O)CSc2nnc3c(n2)[nH]c2ccc(F)cc23)cc1,15.6% (active)
6,Fc1ccc(NC(=S)N2CCc3[nH]c4ccccc4c3C2)cc1,9.22% (active)
7,CC(C)Oc1ccc(Cc2n[nH]c(=S)n2Cc2ccccc2)cc1Cl,-0.26%
8,CCO[C@H]1OC(C(=O)O)=C[C@@H](C2CCCCC2)[C@@H]1CCCO,-0.27%
9,O=C(Nc1nsc(-c2ccccc2)n1)c1ccncc1,-1.68%
10,O=C1CSc2ccc(C(=O)NCc3ccccn3)cc2N1,-0.41%
11,Cc1ccc(CC2CC(=O)N(c3ccc4c(c3)OCCO4)C2=O)cc1 (stereo not given),-0.24%
12,CC(C)CCNC(=O)C1CCCN(S(=O)(=O)c2ccc(F)cc2)C1 (stereo not given),-0.46%
13,CN(C(=O)CSc1nnc(-c2ccc(C(C)(C)C)cc2)n1C)C1CCS(=O)(=O)C1 (stereo not given),-0.23%
14,CCCn1c(SCC(=O)Nc2ccc(C)c(S(=O)(=O)N3CCOCC3)c2)n[nH]c1=O,-1.6%
15,C/C(=C\C(=O)c1ccccc1)Nc1cccc(O)c1,0.01%
16,CCNS(=O)(=O)c1ccc(NC(=O)c2cncc(Br)c2)cc1,-0.64%
17,CCc1ccc(N(CC(=O)Nc2sc3c(c2C(=O)OC)CCCC3)S(C)(=O)=O)cc1,0.46%
18,CC(C)(C)c1ccc(S(=O)(=O)NC(=O)C2(C)CCN2C(=O)CC2CC2)cc1 (stereo not given),-0.1%
19,c1ccc(CN=C2Nc3ccccc3CS2)nc1,11.2% (active)
20,CC(=N\NC(=O)c1cc(Br)ccc1O)/C(=N/O)C(=O)Nc1ccccc1,7.43% (active)

row,SMILES,inhibition
1,COc1ccc(S(=O)(=O)c2c[nH]c(=S)[nH]c2=O)cc1Cl,-0.79%
2,CCOC(=O)CSc1nc2ccc(C)cc2n2cnnc12,-0.42%
3,COc1ccc(NC(=O)CN(C)C(=O)c2n[nH]c3ccccc23)cc1,-0.44%
4,CCOc1ccc(NC(=O)CSc2nc3c(c(=O)n2-c2ccccc2OC)SCC3)cc1,-0.23%
5,O=C(/C=C(O)/C=C/c1ccc(O)cc1)/C=C/c1ccc(O)cc1,-0.28%
6,CN(CC(=O)NCc1ccc2c(c1)OCO2)CC(=O)Nc1ccc(F)c(F)c1F,-0.42%
7,COC(=O)CN1C(=O)[C@H]2[C@@H](/C=C/c3ccccc3)N3C(=O)CN(CC4CC4)C(=O)[C@@]3(Cc3ccccc3)[C@H]2C1=O,-0.4%
8,Cc1ccnc(NC(=O)Cn2ccc([N+](=O)[O-])n2)c1,1.25%
9,COc1ccccc1CCC(=O)OCC(=O)N1CCN(S(=O)(=O)c2ccc(C)cc2C)CC1,-0.39%
10,COc1ccc(-c2[nH]ncc2/C=N/NC(=O)c2cc(Br)ccc2O)c(OC)c1,5.88% (active)
11,Cc1cc(C)cc(NC(=O)CSc2ccccc2)c1,-0.78%
12,NC(=O)CC[C@@H]1NC(=O)[C@@H]2CCCN2C(=O)c2cc([N+](=O)[O-])cc(F)c2NCCC[C@@H](C(N)=O)NC1=O,-0.23%
13,CCOc1ccc(C(=O)Nc2cc(Cl)ccc2-n2cncn2)cc1OC,-0.61%
14,O=C(Nc1cccc([N+](=O)[O-])c1)N1CCc2ccccc2C1,7.11% (active)
15,Cc1cccc(C)c1N1C(=O)CN(Cc2ccccc2)C1=S,-1%
16,CCOC(=O)C1CCN(S(=O)(=O)c2c(C)noc2C)CC1,-0.02%
17,O=S(=O)(NCCc1ccc(Cl)cc1)c1cccs1,0.22%
18,C=CCSc1nsc(NC(=O)Nc2cccc(C(C)=O)c2)n1,-1.33%
19,O=C(CSc1nc(-c2ccccc2)cs1)Nc1cccc([N+](=O)[O-])c1,-0.12%
20,COc1cccc(CC2(CO)CCN(Cc3cnc(-c4cccc(C)c4)nc3)CC2)c1,-0.01%

row,SMILES,inhibition
1,O=C(COc1ccccc1F)NNC(=O)c1ccc(N2CCCCC2)c([N+](=O)[O-])c1,-0.55%
2,Cc1cccc(N=Nc2c(O)[nH]c3ccc(F)cc23)c1,0.2%
3,O=C(/C=C/c1cccs1)c1cc(Cl)ccc1OC(=O)N1CCOCC1,-0.94%
4,O=C(NCC(O)c1nc2ccccc2[nH]1)c1ccc(Br)cc1 (stereo not given),21% (active)
5,Cc1cc(C)cc(OCC(=O)NNC(=O)CCN2C(=O)c3ccccc3C2=O)c1,0.2%
6,COc1ccc(CCn2ccc(O)c(Cc3ccc(Cl)cc3Cl)c2=O)cc1OC,6.37% (active)
7,Cc1cc(C(=O)OCC(=O)Nc2ccc(F)c(F)c2)c(C)o1,0.47%
8,NS(=O)(=O)c1ccc(CCNC(=O)NC2CCCCC2)cc1,-1.44%
9,CCOc1ccc(NC(=O)CC2C(=O)N(c3ccccc3)C(=O)N2CCOC)cc1 (stereo not given),0.31%
10,Cc1oc(CC(C)C)c(CN2CCCC2)c1C(=O)O,-0.29%
11,CCCNS(=O)(=O)c1ccc2c(c1)CCCN2C(C)=O,-0.19%
12,CC1(C(=O)NS(=O)(=O)c2cccc(F)c2)CCN1C(=O)c1cccc2ccccc12 (stereo not given),-0.25%
13,Cc1nc(-c2ccc(Cl)cc2)sc1C1(C)CC(c2ccc(Br)cc2)=NO1 (stereo not given),0.57%
14,OC(c1ccc(Cl)c(F)c1)c1ncc(-c2ccccc2Cl)[nH]1 (stereo not given),0.44%
15,O=C(NCc1cccc(CNC(=O)Nc2cccc(O)c2)c1)Nc1cccc(O)c1,8.03% (active)
16,O=C(Cn1c2[n+](c3ccc(C(F)(F)F)cc31)CCCCC2)Nc1c(F)cccc1F,17.2% (active)
17,O=C(c1ccc(N2CCCC2=O)cc1)N1CCN(c2ccc(C(F)(F)F)cc2[N+](=O)[O-])CC1,-0.05%
18,Cc1cc(C(C)(C)C)cc(S(=O)(=O)Nc2ccc(C(=O)O)cc2)c1C,0.3%
19,CC1(c2cccc([N+](=O)[O-])c2)CC(C)(C)N(C(=O)c2ccccc2)c2ccccc21 (stereo not given),0.07%
20,O=C(CN1C(=O)CC(c2ccccc2)S(=O)(=O)c2ccccc21)NC1CCCC1 (stereo not given),-0.4%
